Shown are actives, neighbours in structure and some others; about 2.5% of the full set was active somewhere.
MEKK3 PB1 HTS: MEKK3-MEK5 PB1 interaction, increase or decrease; hit rate 1.4% among 290,000; AID 1529; Q99759; binding response (% of control), % at 10 µM; bead-based flow cytometry, Alexa488-MEK5 binding to MEKK3; actives lie on both sides; 0 = blocked by unlabeled MEK5, 100 = vehicle;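 active = binding response more than 3 SD above or below the average of its plate-row segment, actives on both sides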;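 also: Alexa488 bead fluorescence after subtracting the streptavidin-only scavenger bead signal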
Target sequence (Q99759 whole entry, looked up): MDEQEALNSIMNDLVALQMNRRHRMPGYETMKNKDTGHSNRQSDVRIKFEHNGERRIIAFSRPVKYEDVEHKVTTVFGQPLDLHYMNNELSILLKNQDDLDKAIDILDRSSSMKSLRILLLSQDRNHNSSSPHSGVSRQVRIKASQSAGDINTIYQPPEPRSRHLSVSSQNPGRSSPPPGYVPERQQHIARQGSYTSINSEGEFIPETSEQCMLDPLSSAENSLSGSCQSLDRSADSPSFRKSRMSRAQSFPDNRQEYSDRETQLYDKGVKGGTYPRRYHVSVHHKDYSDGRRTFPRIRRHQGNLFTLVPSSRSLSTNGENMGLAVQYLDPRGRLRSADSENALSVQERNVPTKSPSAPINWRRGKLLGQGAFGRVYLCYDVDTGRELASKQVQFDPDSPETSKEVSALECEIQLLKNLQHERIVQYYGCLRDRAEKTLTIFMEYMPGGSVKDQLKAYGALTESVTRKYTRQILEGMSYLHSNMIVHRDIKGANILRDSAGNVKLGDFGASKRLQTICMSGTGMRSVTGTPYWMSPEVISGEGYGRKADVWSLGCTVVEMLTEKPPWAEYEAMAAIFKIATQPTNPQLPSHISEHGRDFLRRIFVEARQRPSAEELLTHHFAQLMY
ABCG2 block: human ABCG2 inhibition, ABCB1 as counter-screen; Q9UNQ0; IgMXP3 cells, JC-1 efflux, flow cytometry; inhibition, % at 6.6 µM; hit rate 0.1% among 190,000; AID 1325;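 active = inhibition above 80%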;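 also: 0% = DMSO and 100% = nicardipine control wells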
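material = IgMXP3 (ABCG2) plus far-red-tagged CCRF-Adr (ABCB1) cells | amount = 3 million cells/mL, equal mix of both lines | also added = JC-1 transporter substrate | dosing = one concentration, 6.6 µM final | schedule = 10 min at 25 °C | measured by = flow cytometric JC-1 green MFI at 530 nm | read-out basis = percent efflux inhibition, scaled nicardipine 100% to DMSO 0%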
Efflux pump mplx: inhibitors of Candida antifungal efflux pumps expressed in yeast | S. cerevisiae Candida pump triplex, Nile Red efflux | inhibition, % at 10 µM | hit rate 0.44% among 330,000;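 active = plate passing quality check with inhibition over a set limit, or well fluorescence over plate mean plus 4 SD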;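 also: Nile Red retained in pooled yeast measured as flow cytometry median fluorescence; 0% = buffer negative control and 100% = Enniatin B positive control; higher means more Nile Red kept so more efflux inhibition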
MEKK2 WT-MEK5: raises or lowers MEK5 binding to wildtype human MEKK2 PB1 domain | binding response (% of control), % at 10 µM | bead flow cytometry, Alexa488-MEK5 binding to MEKK2 WT; actives lie on both sides | AID 1531 | Q9Y2U5 | hit rate 1.1% among 290,000; in the data active = binding response below about 67% or above about 130%
MEKK2mut PB1 HTS: signal of MEK5 binding to mutant human MEKK2 PB1 domain. AID 1530. hit rate 0.35% among 290,000. bead flow cytometry, Alexa488-MEK5 binding to MEKK2 mutant. percent response, % at 10 µM; in the data active = percent response above about 24%, passing the limit was not always enough
ABCB1 inh: inhibitors of human ABCB1 transporter, ABCG2 counter-screen; P08183; CCRF-Adr cells, JC-1 efflux, flow cytometry; inhibition, % at 6.6 µM; hit rate 0.067% among 190,000; AID 1326; in the data active = inhibition above about 40%;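 also: 0% = vehicle and 100% = reference inhibitor; higher value means more JC-1 retained so stronger ABCB1 efflux block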
MEKK2wt confirm: raises or lowers MEK5 binding to wildtype human MEKK2, retest; shares compounds with MEKK3 PB1 HTS; binding response (% of control), % at 10 µM; bead flow cytometry, Alexa488-MEK5 binding to MEKK2 WT; actives lie on both sides; hit rate 2.4% among 5,900; in the data active = binding response below about 16% or above about 210%; inactive = in between
MEKK2mut confirm: signal of MEK5 binding to mutant human MEKK2, retest; hit rate 2% among 5,900; percent response, % at 10 µM; shares compounds with MEKK3 PB1 HTS; bead flow cytometry, Alexa488-MEK5 binding to MEKK2 mutant; AID 1893; in the data active = percent response mostly above about 71%, no sharp cut-off; inactive = mostly below about 38%;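 also: higher means compound restores mutant binding toward wildtype level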
MEKK3 confirm: MEKK3-MEK5 PB1 inhibition, single concentration confirmation; shares compounds with MEKK3 PB1 HTS; bead flow cytometry, Alexa488-MEK5 binding to MEKK3; hits give low values; binding response (% of control), % at 10 µM; hit rate 1.8% among 5,900; AID 1894;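 active = binding response below 72% of control, or above a set upper limit, though filed actives all read lower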;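 also: 100% = DMSO only wells and 0% = binding blocked by excess unlabeled MEK5; lower values mean stronger disruption of MEK5 binding to MEKK3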
* marks the source's active call; other numbers are inactive results; · = no result shown; [ ] = another dose, or the depositor's remark.

SMILES	MEKK3 PB1 HTS	ABCG2 block	Efflux pump mplx	MEKK2 WT-MEK5	MEKK2mut PB1 HTS	ABCB1 inh	MEKK2wt confirm	MEKK2mut confirm	MEKK3 confirm
CCN(C(=O)COC(=O)c1cc(=O)[nH]c2ccccc12)C1CCS(=O)(=O)C1 (stereo not drawn)	37*[inhibitor]	·	0	37*[inhibitor]	-14	·	98	3	101
CC(C(=O)Nc1nccs1)c1ccc([N+](=O)[O-])cc1 (stereo not drawn)	86	5	0	83	-12	1	·	·	·
CC(NC(=O)c1ccc2c(c1)OCO2)C(c1cccs1)N1CCN(c2ccccc2)CC1 (stereo not drawn)	101	·	0	95	5	·	·	·	·
COc1ccccc1N(CN1CCCC1=O)C(=O)COc1ccccc1	100	2	0	97	0	1	·	·	·
Cc1cc([N+](=O)[O-])cc2c1NC(=O)C2(O)N1CCCCCC1 (stereo not drawn)	163*	38	0	118	2	2	111	4	106
Cc1onc(-c2ccccc2)c1C(=O)OCC(=O)NC(C)c1ccc(Cl)cc1 (stereo not drawn)	·	·	0	·	·	·	·	·	·
CCn1cc(CN2CCC(n3nccc3NC(=O)CCc3ccccc3)CC2)cn1	103	·	0	112	8	·	·	·	·
O=C(/C=C/c1ccc(O)cc1)c1ccccc1	85	·	0	85	-13	·	·	·	·
CC1CN(C(=O)c2ccc(Oc3ccccc3)cc2)CC(C)O1 (stereo not drawn)	70*[inhibitor]	1	0	86	-4	1	99	-5	98
CC(C)CC1NC(=O)N(CCCCN2C(=O)c3ccccc3C2=O)C1=O (stereo not drawn)	135*	1	0	121	4	1	107	9	109
C/C(=N/NC(=O)c1ccoc1C)c1ccc(N2CCOCC2)cc1	131*	1	0	104	1	0	100	-6	101
Cc1cccc(NC(=O)C2(c3cccs3)CCOCC2)c1	103	5	0	102	-2	1	·	·	·
CCCCC(=O)NCCNc1nc2c(c(=O)n(C)c(=O)n2C)n1Cc1ccc(F)cc1	104	9	0	101	1	2	·	·	·
COC(=O)c1cc(C)sc1NC(=O)C1CC(=O)NN1Cc1ccccc1 (stereo not drawn)	137*	8	0	108	1	1	98	-1	104
COc1ccc(C(OCC(O)CNCCc2ccc(S(N)(=O)=O)cc2)c2ccc(OC)cc2)cc1 (stereo not drawn)	100	·	0	121	11	·	·	·	·
NNC(=S)Nc1c(F)cc(F)cc1Br	89	·	0	81	-10	·	·	·	·
O=C(c1ccc(F)cc1)C1CCN(C(=S)Nc2ccc(F)cc2)CC1	101	·	0	103	2	·	·	·	·
S=c1[nH]nc(-c2ccc(Cl)cc2)n1-c1ccc2c(c1)OCCO2	197*	1	0	109	1	1	1.0*[inhibitor]	-29	2.0*
CNC(=O)c1c(NC(=O)c2cccc(C)c2)sc2c1CCC2	101	·	0	105	0	·	·	·	·
O=C(CSc1nnc(-c2ccncc2)n1-c1ccc(Cl)cc1)NCc1cccs1	124*	6	0	120	9	1	102	-3	102
O=C(NCC(O)CN1CCOCC1)c1ccc([N+](=O)[O-])cc1 (stereo not drawn)	99	4	0	103	2	1	·	·	·
CCC12CC3CC(C1)CC(C(=O)NNC(N)=O)(C3)C2	128*	·	0	122	18	·	95	-5	97
COc1cc(CNCCc2c[nH]c3ccccc23)ccc1OCc1ccc(F)cc1	106	2	0	197*	47*	1	144	14	87
CCN1CCN(CCCNC(=O)Cn2nc(C)n3nc(-c4ccccc4)cc3c2=O)CC1	104	·	0	102	1	·	·	·	·
COc1ccc(S(=O)(=O)N(c2onc(C)c2Cl)S(=O)(=O)c2ccc(OC)c(OC)c2)cc1OC	131*	0	0	120	9	0	110	4	102
SMILES	MEKK3 PB1 HTS	ABCG2 block	Efflux pump mplx	MEKK2 WT-MEK5	MEKK2mut PB1 HTS	ABCB1 inh	MEKK2wt confirm	MEKK2mut confirm	MEKK3 confirm
COc1cc2sc(-c3ccccc3OC)c(-c3ccc(OCCN4CCCCC4)cc3)c2cc1OC	·	·	0	·	·	·	·	·	·
CCc1ccc(NC(=S)NC(=O)CC(C)C)cc1	148*	-6	0	110	1	-1	104	11	108
CC1=C(C(=O)c2ccccc2)C(c2ccc(O)cc2)NC(=S)N1 (stereo not drawn)	107	·	0	98	2	·	·	·	·
CN(C)CCNc1nc2sc3c(c2c(=O)n1Cc1ccccc1)CCCCC3	106	·	·	149*	22	·	150	25	107
O=C(/C=C/c1ccc(N2CCC(c3ccccc3)=N2)cc1)c1ccccc1	78	81*	1	·	281*	75*	94	-50	78
O=C(CN1CCOCC1)Nc1ncc(Cc2cccc(Cl)c2)s1	152*	9	0	109	0	1	105	3	106
O=C(NC(=S)Nc1ccc(S(=O)(=O)Nc2ncccn2)cc1)c1ccc(Br)cc1	95	-1	0	93	-6	0	·	·	·
Cn1nc(C(=O)NCCCN2CCCCC2)c2c1-c1ccccc1S(=O)(=O)C2	101	·	0	100	0	·	·	·	·
COc1ccc(S(=O)(=O)n2c(CCN3CCOCC3)nc3ccccc32)cc1	107	4	0	113	4	2	·	·	·
COC(=O)c1cc(NC(=O)c2cc(C(C)(C)C)nn2Cc2ccc(F)cc2)ccc1N1CCOCC1	133*	·	0	130	32	·	103	-2	103
Cc1ccc(C(O)(C(=O)NNc2ccc3ccccc3n2)c2ccc(C)cc2)cc1	99	6	0	86	7	1	·	·	·
Oc1ccc(Cl)cc1-c1cc(-c2ccco2)[nH]n1	78*[inhibitor]	1	0	88	-16	0	97	-12	92
COc1ccc(Nc2cc(C)nc3c(C)cccc23)cc1OC	111	·	0	116	26*	·	109	6	105
O=C(NC1CC2CCCC(C1)N2Cc1ccccc1)C1CCCCC1 (stereo not drawn)	146*	1	0	130	6	0	96	-6	100
O=C(Nc1ccc(S(=O)(=O)Nc2nccs2)cc1)c1cnc(Cl)c(Cl)c1	46*[inhibitor]	·	0	54	-8	·	104	-2	103
CC(=O)CCC(=O)OCC(=O)Nc1ccc(SC(F)F)cc1	102	9	0	105	-1	2	·	·	·

Compound activity: PubChem, NMMLSC
